Where “and” joins values, the source holds several entries; their conditions need not be identical. Identical values can stand only once.
Key:
dynamic light scattering = assay type: physicochemical; settings: DLS conc. 50 μM
procaspase-3 = target: T1, procaspase-3 (Homo sapiens, UniProt P42574); assay: procaspase-3 self-activation assay; assay type: biochemical
T1 sequence (P42574 1-277): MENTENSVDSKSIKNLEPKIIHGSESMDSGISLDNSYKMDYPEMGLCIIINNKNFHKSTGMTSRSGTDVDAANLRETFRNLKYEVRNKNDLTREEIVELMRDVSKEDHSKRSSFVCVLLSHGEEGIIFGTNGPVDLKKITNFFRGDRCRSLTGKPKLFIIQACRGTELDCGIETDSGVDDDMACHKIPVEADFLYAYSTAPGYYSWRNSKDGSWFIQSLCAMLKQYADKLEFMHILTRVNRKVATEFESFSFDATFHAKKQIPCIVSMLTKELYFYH
In short: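 Known promiscuous enzyme-inhibiting aggregators (panel of six) were each tested for ability to activate wild-type procaspase-3. The self-activation assay is run at 37°C.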

caspase-3 = target: T2, caspase-3 (Homo sapiens, UniProt P42574); assay: inhibition of mature caspase-3 by known aggregators; assay type: biochemical
T2 sequence (P42574 29-175 limits assumed): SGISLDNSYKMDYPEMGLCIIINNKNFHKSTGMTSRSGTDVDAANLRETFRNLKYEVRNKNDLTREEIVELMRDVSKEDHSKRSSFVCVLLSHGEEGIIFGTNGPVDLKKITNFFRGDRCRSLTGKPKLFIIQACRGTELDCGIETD
T2 sequence (P42574 176-277 limits assumed): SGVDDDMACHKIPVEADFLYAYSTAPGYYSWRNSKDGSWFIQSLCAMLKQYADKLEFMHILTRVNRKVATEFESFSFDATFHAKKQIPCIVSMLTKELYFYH

SMILES	DLS Intensity (dynamic light scattering; 25°C)	Radius (dynamic light scattering; 25°C)	DLS Intensity (dynamic light scattering; 37°C) [kcps]	Radius (dynamic light scattering; 37°C) [nm]	activation of procaspase-3 by known aggregators (procaspase-3)	inhibition of mature caspase-3 (caspase-3)
O=C1OC(c2cc(I)c(O)c(I)c2)(c2cc(I)c(O)c(I)c2)c2ccccc21 [TIPT, 3′,3″,5′,5″-tetraiodophenolpthalein]	3903.5 kcps and 3903.5 ± 1423.0 kcps	71.1 nm and 71.1 ± 8.6 nm	3933.2 ± 1369.0	76.7 ± 7.8	–	–
Nc1c(/N=N/c2ccc(-c3ccc(/N=N/c4cc(S(=O)(=O)O)c5ccccc5c4N)cc3)cc2)cc(S(=O)(=O)O)c2ccccc12 [Congo red]	–	–	–	–	no activation	inhibited
